Measurements reported in ChEMBL document CHEMBL1148725, “2,2,2-Trichloro-N-({2-[2-(dimethylamino)ethyl]-1,3-dioxo-2,3-dihydro-1H-benzo[de]isoquinolin- 5-yl}carbamoyl)acetamide (UNBS3157), a novel nonhematotoxic naphthalimide derivative with potent antitumor activity” (J Med Chem, 2007).
pIC50: −log10 of the molar value. Activity calls are given as the source filed them. The rule behind the calls is not given here.

Tests used:
Mus musculus [1] = experiment: Hematotoxicity in B6D2F1 mouse assessed as platelet count at 10 mg/kg, po; assay type: organism-based; parameters: dose 10 mg/kg, route oral; settings: in vivo
Mus musculus [2] = experiment: Hematotoxicity in B6D2F1 mouse assessed as platelet count at 20 mg/kg, po; assay type: organism-based; parameters: dose 20 mg/kg, route oral; settings: in vivo
Mus musculus [3] = experiment: Hematotoxicity in B6D2F1 mouse assessed as platelet count at 40 mg/kg, po; assay type: organism-based; parameters: dose 40 mg/kg, route oral; settings: in vivo
[4] = Antiproliferative activity against Hs683 cells after 72 hrs by MTT assay; assay type: functional, cell-based, Homo sapiens, Hs 683
In short: (§1)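 Cells cultured with each compound for three days; growth then read by the MTT colorimetric assay and reported as IC50 (µM).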

[5] = Antiproliferative activity against U373MG cells after 72 hrs by MTT assay; assay type: functional, cell-based, Homo sapiens, U-373MG ATCC; in short: as §1
HCT-15 = experiment: Antiproliferative activity against HCT15 cells after 72 hrs by MTT assay; assay type: functional, cell-based, Homo sapiens; in short: as §1
LoVo = experiment: Antiproliferative activity against LoVo cells after 72 hrs by MTT assay; assay type: functional, cell-based, Homo sapiens; in short: as §1
A549 = experiment: Antiproliferative activity against A549 cells after 72 hrs by MTT assay; assay type: functional, cell-based, Homo sapiens; in short: as §1
MCF7 = experiment: Antiproliferative activity against MCF7 cells after 72 hrs by MTT assay; assay type: functional, cell-based, Homo sapiens; in short: as §1
[6] = Toxicity in ip dosed B6D2F1 mouse; assay type: organism-based; settings: in vivo
In short: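 Acute MTD was set by a single i.p. dose to groups of three healthy female B6D2F1 mice, at 2.5, 5, 10, 20, 40, 80 and 160 mg/kg. The MTD is the dose just below the lowest dose that killed at least one mouse.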

L1210 [7] = experiment: Antitumor activity in L1210 cells xenografted B6D2F1 mouse at 10 mg/kg, ip relative to control; assay type: functional; settings: route intraperitoneal
In short: (§2)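 Mice grafted with L1210 leukaemia cells on day 0, then dosed i.p. four times weekly on days 1-4 and 8-11. Five mice per group. Outcome is %T/C, the median survival of treated over control. Kruskal-Wallis test followed by Dunn comparisons against control.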

L1210 [8] = experiment: Antitumor activity in L1210 cells xenografted B6D2F1 mouse at 20 mg/kg, ip relative to control; assay type: functional; settings: route intraperitoneal; in short: as §2
L1210 [9] = experiment: Antitumor activity in L1210 cells xenografted B6D2F1 mouse at 40 mg/kg, ip relative to control; assay type: functional; settings: route intraperitoneal; in short: as §2
L1210 [10] = experiment: Antitumor activity in L1210 cells xenografted B6D2F1 mouse at 80 mg/kg, ip relative to control; assay type: functional; settings: route intraperitoneal; in short: as §2
L1210 [11] = experiment: Antitumor activity in L1210 cells xenografted B6D2F1 mouse at 120 mg/kg, ip relative to control; assay type: functional; settings: route intraperitoneal; in short: as §2
Mus musculus [12] = experiment: Hematotoxicity in B6D2F1 mouse assessed as platelet count at 5 mg/kg, iv; assay type: organism-based; parameters: dose 5 mg/kg, route intravenous; settings: in vivo
Mus musculus [13] = experiment: Hematotoxicity in B6D2F1 mouse assessed as platelet count at 10 mg/kg, iv; assay type: organism-based; parameters: dose 10 mg/kg, route intravenous; settings: in vivo
Mus musculus [14] = experiment: Hematotoxicity in B6D2F1 mouse assessed as WBC count at 10 mg/kg, iv; assay type: organism-based; parameters: dose 10 mg/kg, route intravenous; settings: in vivo
Mus musculus [15] = experiment: Hematotoxicity in B6D2F1 mouse assessed as RBC count at 5 mg/kg, iv; assay type: organism-based; parameters: dose 5 mg/kg, route intravenous; settings: in vivo
Mus musculus [16] = experiment: Hematotoxicity in B6D2F1 mouse assessed as RBC count at 10 mg/kg, iv; assay type: organism-based; parameters: dose 10 mg/kg; settings: in vivo
Mus musculus [17] = experiment: Hematotoxicity in B6D2F1 mouse assessed as WBC count at 5 mg/kg, iv; assay type: organism-based; parameters: dose 5 mg/kg, route intravenous; settings: in vivo
Mus musculus [18] = experiment: Hematotoxicity in B6D2F1 mouse assessed as RBC count at 10 mg/kg, po; assay type: organism-based; parameters: dose 10 mg/kg, route oral; settings: in vivo
Mus musculus [19] = experiment: Hematotoxicity in B6D2F1 mouse assessed as RBC count at 20 mg/kg, po; assay type: organism-based; parameters: dose 20 mg/kg, route oral; settings: in vivo
Mus musculus [20] = experiment: Hematotoxicity in B6D2F1 mouse assessed as RBC count at 40 mg/kg, po; assay type: organism-based; parameters: dose 40 mg/kg, route oral; settings: in vivo
Mus musculus [21] = experiment: Hematotoxicity in B6D2F1 mouse assessed as WBC count at 10 mg/kg, po; assay type: organism-based; parameters: dose 10 mg/kg, route oral; settings: in vivo
Mus musculus [22] = experiment: Hematotoxicity in B6D2F1 mouse assessed as WBC count at 20 mg/kg, po; assay type: organism-based; parameters: dose 20 mg/kg, route oral; settings: in vivo
Mus musculus [23] = experiment: Hematotoxicity in B6D2F1 mouse assessed as WBC count at 40 mg/kg, po; assay type: organism-based; parameters: dose 40 mg/kg, route oral; settings: in vivo
Mus musculus [24] = experiment: Toxicity in B6D2F1 mouse at 120 mg/kg, ip; assay type: organism-based; parameters: dose 120 mg/kg, route intraperitoneal; settings: in vivo
In short: (§3)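 Healthy female B6D2F1 mice, 10 per group, dosed i.p. in DMSO/saline (5:95 v/v) three times weekly for five weeks at two levels set relative to MTD; sacrificed 3 days after final dose; platelet, RBC and WBC counted by Coulter counter.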

Mus musculus [25] = experiment: Hematotoxicity in ip dosed B6D2F1 mouse assessed as decrease in platelet count; assay type: organism-based; settings: in vivo
In short: (§4)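 Healthy female B6D2F1 mice, 10 per group, dosed i.p. three times weekly for five weeks at two dose levels set relative to MTD. Vehicle DMSO/saline 5:95 v/v. Killed 3 days after the last dose; blood platelet, RBC and WBC counts taken with a Coulter counter.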

Mus musculus [26] = experiment: Hematotoxicity in ip dosed B6D2F1 mouse assessed as decrease in RBC count; assay type: organism-based; settings: in vivo; in short: as §4
Mus musculus [27] = experiment: Hematotoxicity in B6D2F1 mouse assessed as RBC count at 2.5 mg/kg, po; assay type: organism-based; parameters: dose 2.5 mg/kg, route oral; settings: in vivo
Mus musculus [28] = experiment: Hematotoxicity in B6D2F1 mouse assessed as RBC count at 5 mg/kg, po; assay type: organism-based; parameters: dose 5 mg/kg, route oral; settings: in vivo
L1210 [29] = experiment: Antitumor activity in L1210 cells xenografted B6D2F1 mouse at 5 mg/kg, ip relative to control; assay type: functional; settings: route intraperitoneal; in short: as §2
Mus musculus [30] = experiment: Hematotoxicity in B6D2F1 mouse assessed as platelet count at 2.5 mg/kg, iv; assay type: organism-based; parameters: dose 2.5 mg/kg, route intravenous; settings: in vivo
Mus musculus [31] = experiment: Hematotoxicity in B6D2F1 mouse assessed as RBC count at 2.5 mg/kg, iv; assay type: organism-based; parameters: dose 2.5 mg/kg, route intravenous; settings: in vivo
Mus musculus [32] = experiment: Hematotoxicity in B6D2F1 mouse assessed as WBC count at 2.5 mg/kg, iv; assay type: organism-based; parameters: dose 2.5 mg/kg, route intravenous; settings: in vivo
Mus musculus [33] = experiment: Hematotoxicity in B6D2F1 mouse assessed as platelet count at 2.5 mg/kg, po; assay type: organism-based; parameters: dose 2.5 mg/kg, route oral; settings: in vivo
Mus musculus [34] = experiment: Hematotoxicity in B6D2F1 mouse assessed as platelet count at 5 mg/kg, po; assay type: organism-based; parameters: dose 5 mg/kg, route oral; settings: in vivo
Mus musculus [35] = experiment: Hematotoxicity in B6D2F1 mouse assessed as WBC count at 2.5 mg/kg, po; assay type: organism-based; parameters: dose 2.5 mg/kg, route oral; settings: in vivo
Mus musculus [36] = experiment: Hematotoxicity in B6D2F1 mouse assessed as WBC count at 5 mg/kg, po; assay type: organism-based; parameters: dose 5 mg/kg, route oral; settings: in vivo
Mus musculus [37] = experiment: Toxicity in B6D2F1 mouse at 40 mg/kg, ip; assay type: organism-based; parameters: dose 40 mg/kg, route intraperitoneal; settings: in vivo
Mus musculus [38] = experiment: Toxicity in B6D2F1 mouse at 80 mg/kg, ip; assay type: organism-based; parameters: dose 80 mg/kg, route intraperitoneal; settings: in vivo; in short: as §3
Homo sapiens = species on record: Homo sapiens; experiment: Inhibition of human topoisomerase 2 at 50 uM by plasmid linearization assay

CN(C)CCN1C(=O)c2cccc3cc(/N=C\c4cc(O)ccc4O)cc(c23)C1=O
Activity (Mus musculus [1]): 909 10^3 /uL
Activity (Mus musculus [2]): 1007 10^3 /uL
Activity (Mus musculus [3]): 1033 10^3 /uL
pIC50 ([4]; hs 683): < 5.00
pIC50 ([5]; u-373mg atcc): 5.11
pIC50 (HCT-15; hct-15): < 5.00
pIC50 (LoVo; lovo): 5.08
pIC50 (A549; a549): 5.04
pIC50 (MCF7; mcf7): < 5.00
MTD [6]: > 160 mg/kg
Activity (L1210 [7]): 151%
Activity (L1210 [8]): 148%
Activity (L1210 [9]): 232%
Activity (L1210 [10]): >300%
Activity (L1210 [11]): 42%
Activity (Mus musculus [12]): 498 10^3 /uL
Activity (Mus musculus [13]): 443 10^3 /uL
Activity (Mus musculus [14]): 3.05 10^3 /uL
Activity (Mus musculus [15]): 9.48 10^6 /uL
Activity (Mus musculus [16]): 9.54 10^6 /uL
Activity (Mus musculus [17]): 3.09 10^3 /uL
Activity (Mus musculus [18]): 10.22 10^6 /uL
Activity (Mus musculus [19]): 9.92 10^6 /uL
Activity (Mus musculus [20]): 7.87 10^6 /uL
Activity (Mus musculus [21]): 2.36 10^3 /uL
Activity (Mus musculus [22]): 2.17 10^3 /uL
Activity (Mus musculus [23]): 4.07 10^3 /uL
Activity (Mus musculus [24]): Toxic
Activity (Mus musculus [25]): Toxic
Activity (Mus musculus [26]): Toxic

CC(=O)Nc1cc2c3c(cccc3c1)C(=O)N(CCN(C)C)C2=O
Activity (Mus musculus [1]): 922 10^3 /uL
Activity (Mus musculus [27]): 10.01 10^6 /uL
Activity (Mus musculus [28]): 10.25 10^6 /uL
pIC50 ([4]; Homo sapiens, Hs 683, 72 h): < 5.00
pIC50 ([5]; Homo sapiens, U373 MG, 72 h): 5.05
pIC50 (HCT-15; Homo sapiens, HCT-15, 72 h): 5.11
pIC50 (LoVo; Homo sapiens, LoVo, 72 h): < 5.00
pIC50 (A549; Homo sapiens, A549, 72 h): < 5.00
pIC50 (MCF7; Homo sapiens, MCF7, 72 h): < 5.00
MTD [6]: 40 mg/kg
Activity (L1210 [29]): 111%
Activity (L1210 [7]): 149%
Activity (L1210 [8]): >300%
Activity (L1210 [9]): 48%
Activity (L1210 [10]): 47%
Activity (Mus musculus [30]): 470 10^3 /uL
Activity (Mus musculus [12]): 351 10^3 /uL
Activity (Mus musculus [31]): 9.74 10^6 /uL
Activity (Mus musculus [15]): 9.59 10^6 /uL
Activity (Mus musculus [32]): 3.97 10^3 /uL
Activity (Mus musculus [17]): 2.5 10^3 /uL
Activity (Mus musculus [33]): 961 10^3 /uL
Activity (Mus musculus [34]): 968 10^3 /uL
Activity (Mus musculus [18]): 9.64 10^6 /uL
Activity (Mus musculus [35]): 2.66 10^3 /uL
Activity (Mus musculus [36]): 2.74 10^3 /uL
Activity (Mus musculus [21]): 2.66 10^3 /uL
Activity (Mus musculus [37]): Toxic
Activity (Mus musculus [38]): Toxic
Activity (Homo sapiens): Active
